Reference: ChEMBL document CHEMBL2385051, “Facile synthesis of new imidazo[1,2-a]pyridines carrying 1,2,3-triazoles via click chemistry and their antiepileptic studies” (Bioorg Med Chem Lett, 2013)
Active and inactive are the calls of the source. The calls are words filed in the database; no cut-off is given here.

Key:
[1] = system: Mus musculus; assay: Anticonvulsant activity in ip dosed NMRI mouse assessed as dose required to cause protection against subcutaneous pentylene tetrazole-induced seizure after 4 hrs; type: functional; details: read-out: MED
How it was run: (§1)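 Mice received 20, 40 and 100 mg/kg test doses. Seizures were induced by electrical shock (MES) or PTZ injection (scPTZ) at 0.5 and 4 h after dosing. The value recorded is the minimal dose protecting more than 50% of mice against seizure.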

[2] = system: Mus musculus; assay: Anticonvulsant activity in NMRI mouse assessed as protection against maximal electroshock-induced seizures at 20 to 100 mg/kg, ip after 0.5 hrs; type: functional, organism-based; how it was run: as §1
[3] = system: Mus musculus; assay: Anticonvulsant activity in NMRI mouse assessed as protection against maximal electroshock-induced seizures at 20 to 100 mg/kg, ip after 4 hrs; type: functional, organism-based; how it was run: as §1
[4] = Neurotoxicity in ip dosed NMRI mouse assessed as dose required to cause minimal motor impairment after 0.5 hrs by rotarod test; type: toxicity, organism-based; details: in vivo, read-out: MTC50
How it was run: (§2)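 Rotarod motor-impairment test in mice given 20, 40 and 100 mg/kg doses, read 0.5 and 4 h after administration. The value recorded is the minimal dose producing toxicity in more than 50% of mice.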

[5] = system: Mus musculus; assay: Anticonvulsant activity in NMRI mouse assessed as protection against subcutaneous pentylene tetrazole-induced seizure at 20 to 100 mg/kg, ip after 0.5 hrs; type: functional, organism-based; how it was run: as §1
[6] = Neurotoxicity in ip dosed NMRI mouse assessed as dose required to cause minimal motor impairment after 4 hrs by rotarod test; type: toxicity, organism-based; details: in vivo, read-out: MTC50; how it was run: as §2
[7] = system: Mus musculus; assay: Neurotoxicity in NMRI mouse assessed as minimal motor impairment at 20 to 100 mg/kg, ip after 4 hrs by rotarod test; type: toxicity, organism-based; set-up: dose 20-100 mg/kg, route intraperitoneal; details: in vivo; how it was run: as §2
[8] = system: Mus musculus; assay: Anticonvulsant activity in ip dosed NMRI mouse assessed as dose required to cause protection against maximal electroshock-induced seizures after 4 hrs; type: functional; details: read-out: MED; how it was run: as §1
[9] = system: Mus musculus; assay: Anticonvulsant activity in ip dosed NMRI mouse assessed as dose required to cause protection against subcutaneous pentylene tetrazole-induced seizure after 0.5 hrs; type: functional; details: read-out: MED; how it was run: as §1
[10] = system: Mus musculus; assay: Neurotoxicity in NMRI mouse assessed as minimal motor impairment at 20 to 100 mg/kg, ip after 0.5 hrs by rotarod test; type: toxicity, organism-based; set-up: dose 20-100 mg/kg, route intraperitoneal; details: in vivo; how it was run: as §2
[11] = system: Mus musculus; assay: Anticonvulsant activity in ip dosed NMRI mouse assessed as dose required to cause protection against maximal electroshock-induced seizures after 0.5 hrs; type: functional; details: read-out: MED; how it was run: as §1

| SMILES | minimal effective dose [1] | Activity [2] | Activity [3] | TD50 at 0.5 h [4] | Activity [5] | TD50 at 4 h [6] | Activity [7] | minimal effective dose [8] | minimal effective dose [9] | Activity [10] | minimal effective dose [11] |
| --- | --- | --- | --- | --- | --- | --- | --- | --- | --- | --- | --- |
| Cc1cccn2c(/C=N/OCc3cn(Cc4ccc(C#N)cc4)nn3)c(-c3ccc(F)cc3)nc12 | 40 mg/kg | inactive | inactive | 100 mg/kg | inactive | 100 mg/kg | – | – | – | – | – |
| Cc1ccc(-c2nc3ccc(Br)cn3c2/C=N/OCc2cn(Cc3ccc([N+](=O)[O-])cc3)nn2)cc1 | 20 mg/kg | – | – | – | – | – | Non-toxic | 100 mg/kg | 20 mg/kg | Non-toxic | 40 mg/kg |
| Cc1ccc(-c2nc3c(C)cccn3c2/C=N/OCc2cn(Cc3ccc([N+](=O)[O-])cc3)nn2)cc1 | 20 mg/kg | – | – | – | – | – | Non-toxic | 40 mg/kg | 20 mg/kg | Non-toxic | 40 mg/kg |
| Cc1cccn2c(/C=N/OCc3cn(Cc4ccc([N+](=O)[O-])cc4)nn3)c(-c3ccc(F)cc3)nc12 | 40 mg/kg | inactive | inactive | 100 mg/kg | inactive | 100 mg/kg | – | – | – | – | – |
| C#CCO/N=C/c1c(-c2ccc(C)cc2)nc2c(C)cccn12 | 20 mg/kg | – | – | – | – | – | Non-toxic | 40 mg/kg | 20 mg/kg | Non-toxic | 20 mg/kg |
